Reference: article PMC5916823 (Molecular cell, 2018)

Tests used:
surface groove of MCL-1 = conditions: ref Kotschy et al., 2016; cited from earlier work
[1] = ref Kotschy et al., 2016; cited from earlier work
SCAD = assay type: binding, mouse; conditions: Mcl-1-deleted murine livers reconstituted by scAAV; MS in duplicate
In short: (§1)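 Mcl-1 floxed mice (6–8 weeks, mixed sex) received tail-vein scAAV-LP1-Cre (2×10^11 genome copies) plus GFP control or FLAG-MCL-1 (wild-type, OMM-only or Matrix-only isoform) vectors (5×10^10 copies). Two weeks later, liver mitochondria were isolated by differential centrifugation and a 70%/30% Percoll gradient. Anti-FLAG M2 IP was run in 0.5% NP40/Tris pH 7.5 for 90 min, with FLAG-peptide elution. Three livers were pooled per IP; MS was run in duplicate, Sequest, ~1% FDR.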

PUMA = assay type: binding, mouse; conditions: Mcl-1-deleted murine livers reconstituted by scAAV; MS in duplicate
In short: as §1

BIM = assay type: binding, mouse; conditions: Mcl-1-deleted murine livers reconstituted by scAAV; MS in duplicate
In short: as §1

MCAD = assay type: binding, mouse; conditions: Mcl-1-deleted murine livers reconstituted by scAAV; MS in duplicate
In short: as §1

SEC = molecular target: the molecule itself; assay: SEC

Cc1c(-c2c(-c3ccc(F)o3)sc3ncnc(O[C@H](Cc4ccccc4OCc4ccnn4CC(F)(F)F)C(=O)O)c23)ccc(OCCN2CCN(C)CC2)c1Cl [S63845]
Selectivity for MCL-1 (surface groove of MCL-1): selectively targets the surface groove of MCL-1
Toxicity in treated mice [1]: lack of overt toxicity, including cardiotoxicity

B1: FLAG-MCL-1: full-length protein, reconstituted into Mcl-1−/− murine livers (protein, UniProt P97287 1-331, looked up)
chain: MFGLRRNAVIGLNLYCGGASLGAGGGSPAGARLVAEEAKARREGGGEAALLPGARVVARPPPVGAEDPDVTASAERRLHKSPGLLAVPPEEMAASAAAAIVSPEEELDGCEPEAIGKRPAVLPLLERVSEAAKSSGADGSLPSTPPPPEEEEDDLYRQSLEIISRYLREQATGSKDSKPLGEAGAAGRRALETLRRVGDGVQRNHETAFQGMLRKLDIKNEGDVKSFSRVMVHVFKDGVTNWGRIVTLISFGAFVAKHLKSVNQESFIEPLAETITDVLVRTKRDWLVKQRGWDGFVEFFHVQDLEGGIRNVLLAFAGVAGVGAGLAYLIR
modifications: full-length FLAG tag
Interaction with SCAD (FLAG pull-down) (SCAD): not MCAD or SCAD
Interaction with PUMA (FLAG pull-down) (PUMA): pulled down native VLCAD and established physiologic interactors of MCL-1, such as BIM and PUMA
Interaction with BIM (FLAG pull-down) (BIM): pulled down native VLCAD and established physiologic interactors of MCL-1, such as BIM and PUMA
Interaction with MCAD (FLAG pull-down) (MCAD): not MCAD or SCAD

B2: FLAG-MCL-1^OMM: mutant MCL-1 construct with an internal FLAG tag that only generates the OMM isoform (protein)
chain: MFGLAANAVIGLNLYCGGASLGAGGGSPAGARLVAEEAKARREGGGEAALLPGARVVARPPPVGAEDPDVTASAERRLHKSPGLLAVPPEEMAASAAAAIVSPEEELDGCEPEAIGKRPAVLPLLERVSEAAKSSGADGSLPSTPPPPEEEEDDLYRQSLEIISRYLREQATGSKDSKPLGEAGAAGRRALETLRRVGDGVQRNHETAFQGMLRKLDIKNEGDVKSFSRVMVHVFKDGVTNWGRIVTLISFGAFVAKHLKSVNQESFIEPLAETITDVLVRTKRDWLVKQRGWDGFVEFFHVQDLEGGIRNVLLAFAGVAGVGAGLAYLIR
modifications: left off: FLAG, internal (at residue 134), kept
Interaction with PUMA (FLAG pull-down) (PUMA): BIM and PUMA were enriched
Interaction with BIM (FLAG pull-down) (BIM): BIM and PUMA were enriched

B3: recombinant human VLCAD (aa 40-655), His-tagged (enzyme, UniProt P49748-1 40-655, looked up)
chain: YAGGAAQLALDKSDSHPSDALTRKKPAKAESKSFAVGMFKGQLTTDQVFPYPSVLNEEQTQFLKELVEPVSRFFEEVNDPAKNDALEMVEETTWQGLKELGAFGLQVPSELGGVGLCNTQYARLVEIVGMHDLGVGITLGAHQSIGFKGILLFGTKAQKEKYLPKLASGETVAAFCLTEPSSGSDAASIRTSAVPSPCGKYYTLNGSKLWISNGGLADIFTVFAKTPVTDPATGAVKEKITAFVVERGFGGITHGPPEKKMGIKASNTAEVFFDGVRVPSENVLGEVGSGFKVAMHILNNGRFGMAAALAGTMRGIIAKAVDHATNRTQFGEKIHNFGLIQEKLARMVMLQYVTESMAYMVSANMDQGATDFQIEAAISKIFGSEAAWKVTDECIQIMGGMGFMKEPGVERVLRDLRIFRIFEGTNDILRLFVALQGCMDKGKELSGLGSALKNPFGNAGLLLGEAGKQLRRRAGLGSGLSLSGLVHPELSRSGELAVRALEQFATVVEAKLIKHKKGIVNEQFLLQRLADGAIDLYAMVVVLSRASRSLSEGHPTAQHEKMLCDTWCIEAAARIREGMAALQSDPWQQELYRNFKSISKALVERGGVVTSNPLGF
stoichiometry N (SEC): 2
